# System: U2OS
# Assay: Multiplex assay against U2OS
# Assay type: toxicity, cell-based
# Details: human
# Procedure, shortened: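 Phenotypes for tubulin, mitochondrial mass and membrane permeability are expressed as per cents of healthy-nucleus cells. Cells were stained live at seeding with Hoechst33342, BioTracker Green Microtubule Cytoskeleton Dye, MitoTracker Red and Annexin V Alexa Fluor 680, then imaged after compound addition on a CQ1 microscope at 37°C and 5% CO2. Machine-learning gating in CellPathfinder separated Hoechst high-intensity objects from normal cells, divided normal cells by nuclear state (healthy, pyknosed, fragmented) and divided pyknosed cells into mitotic or apoptotic.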
# [1] = 12 h, 1 µM, compound concentration 1 uM, replicate 1
# [2] = 12 h, 1 µM, compound concentration 1 uM, replicate 2
# [3] = 12 h, 10 µM, compound concentration 10 uM, replicate 1
# [4] = 12 h, 10 µM, compound concentration 10 uM, replicate 2
# [5] = 24 h, 1 µM, compound concentration 1 uM, replicate 1
# [6] = 24 h, 1 µM, compound concentration 1 uM, replicate 2
# [7] = 24 h, 10 µM, compound concentration 10 uM, replicate 1
# [8] = 24 h, 10 µM, compound concentration 10 uM, replicate 2
smiles,measurement,setting,value
CC[C@H](Nc1ncnc2[nH]cnc12)c1nc2cccc(F)c2c(=O)n1-c1ccccc1 [IDELALISIB],Population Apoptotic (%),[1],46%
same,Population Fragmented Nuclei (%),[1],1%
same,Population Healthy Nuclei (%),[1],88%
same,Population Hoechst High Intensity Objects (%),[1],3%
same,Population Membrane Permeable-Phenotype (%),[1],47%
same,Population Mitochondria Different-Phenotype (%),[1],10%
same,Population Mitotic Cells (%),[1],53%
same,Population Normal (%),[1],96%
same,Population Pyknosed Nuclei (%),[1],9%
same,Population Tubulin-Different-Phenotype (%),[1],34%
same,Total Cell Count,[1],162
same,Population Apoptotic (%),[2],14%
same,Population Fragmented Nuclei (%),[2],10%
same,Population Healthy Nuclei (%),[2],84%
same,Population Hoechst High Intensity Objects (%),[2],9%
same,Population Membrane Permeable-Phenotype (%),[2],45%
same,Population Mitochondria Different-Phenotype (%),[2],8%
same,Population Mitotic Cells (%),[2],85%
same,Population Normal (%),[2],90%
same,Population Pyknosed Nuclei (%),[2],5%
same,Population Tubulin-Different-Phenotype (%),[2],27%
same,Total Cell Count,[2],132
same,Population Apoptotic (%),[3],0%
same,Population Fragmented Nuclei (%),[3],5%
same,Population Healthy Nuclei (%),[3],86%
same,Population Hoechst High Intensity Objects (%),[3],11%
same,Population Membrane Permeable-Phenotype (%),[3],4%
same,Population Mitochondria Different-Phenotype (%),[3],18%
same,Population Mitotic Cells (%),[3],100%
same,Population Normal (%),[3],88%
same,Population Pyknosed Nuclei (%),[3],7%
same,Population Tubulin-Different-Phenotype (%),[3],90%
same,Total Cell Count,[3],180
same,Population Fragmented Nuclei (%),[4],8%
same,Population Healthy Nuclei (%),[4],88%
same,Population Hoechst High Intensity Objects (%),[4],16%
same,Population Mitochondria Different-Phenotype (%),[4],28%
same,Population Normal (%),[4],83%
same,Population Pyknosed Nuclei (%),[4],2%
same,Population Tubulin-Different-Phenotype (%),[4],15%
same,Total Cell Count,[4],130
same,Population Apoptotic (%),[5],45%
same,Population Fragmented Nuclei (%),[5],3%
same,Population Healthy Nuclei (%),[5],85%
same,Population Hoechst High Intensity Objects (%),[5],3%
same,Population Membrane Permeable-Phenotype (%),[5],28%
same,Population Mitochondria Different-Phenotype (%),[5],9%
same,Population Mitotic Cells (%),[5],54%
same,Population Normal (%),[5],96%
same,Population Pyknosed Nuclei (%),[5],10%
same,Population Tubulin-Different-Phenotype (%),[5],17%
same,Total Cell Count,[5],210
same,Population Apoptotic (%),[6],42%
same,Population Fragmented Nuclei (%),[6],9%
same,Population Healthy Nuclei (%),[6],77%
same,Population Hoechst High Intensity Objects (%),[6],5%
same,Population Membrane Permeable-Phenotype (%),[6],32%
same,Population Mitochondria Different-Phenotype (%),[6],15%
same,Population Mitotic Cells (%),[6],57%
same,Population Normal (%),[6],94%
same,Population Pyknosed Nuclei (%),[6],13%
same,Population Tubulin-Different-Phenotype (%),[6],15%
same,Total Cell Count,[6],148
same,Population Apoptotic (%),[7],33%
same,Population Fragmented Nuclei (%),[7],3%
same,Population Healthy Nuclei (%),[7],93%
same,Population Hoechst High Intensity Objects (%),[7],11%
same,Population Membrane Permeable-Phenotype (%),[7],2%
same,Population Mitochondria Different-Phenotype (%),[7],19%
same,Population Mitotic Cells (%),[7],66%
same,Population Normal (%),[7],88%
same,Population Pyknosed Nuclei (%),[7],2%
same,Population Tubulin-Different-Phenotype (%),[7],94%
same,Total Cell Count,[7],244
same,Population Apoptotic (%),[8],40%
same,Population Fragmented Nuclei (%),[8],9%
same,Population Healthy Nuclei (%),[8],82%
same,Population Hoechst High Intensity Objects (%),[8],8%
same,Population Membrane Permeable-Phenotype (%),[8],8%
same,Population Mitochondria Different-Phenotype (%),[8],30%
same,Population Mitotic Cells (%),[8],60%
same,Population Normal (%),[8],91%
same,Population Pyknosed Nuclei (%),[8],7%
same,Population Tubulin-Different-Phenotype (%),[8],21%
same,Total Cell Count,[8],146

# From ChEMBL document CHEMBL4689842, “EUbOPEN Chemogenomics Library wave 1” (2021)
